# Results from ChEMBL document CHEMBL2163237, “Molecular determinants of selectivity and efficacy at the dopamine D3 receptor” (J Med Chem, 2012).
# Tests used:
# D(3) dopamine receptor [1] = target: T1, D(3) dopamine receptor (Homo sapiens, UniProt P35462); assay: Displacement of [125I]IABN from human D3 receptor expressed in HEK293 cells after 60 mins by gamma counting analysis; type: cell-based
# In short: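 Competitor spanned 5 orders of magnitude. Nonspecific binding defined with 15 µM (+)-butaclamol. Filtration with cold wash, then gamma counting. Single-site IC50 converted to Ki by Cheng-Prusoff. Mean of ≥3 independent experiments.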
# Homo sapiens = species on record: Homo sapiens; assay: Selectivity ratio of Ki for human D2L receptor to Ki for human D3 receptor
# D(2) dopamine receptor = D(2) dopamine receptor (Homo sapiens, UniProt P14416); assay: Displacement of [125I]IABN from human D2L receptor expressed in HEK293 cells after 60 mins by gamma counting analysis; type: cell-based
# In short: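 Competitor spanned 5 orders of magnitude. Filtration with cold wash, then gamma counting. Single-site IC50 converted to Ki by Cheng-Prusoff. Mean of ≥3 independent experiments.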
# D(3) dopamine receptor [2] = target: T1, D(3) dopamine receptor; assay: Partial agonist activity at human D3 receptor expressed in HEK293T cells coexpressing GalphaoA-91-Rluc8 and mVenus-Gbeta1gamma2 after 2 mins by bioluminescence resonance energy transfer assay relative to dopamine; type: functional, cell-based; conditions: HEK-293T
# In short: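 Human D3R transiently co-transfected (PEI) into HEK-293T cells with GαoA-RLuc8 and split-mVenus Gβ1/Gγ2; assayed ~48 h post-transfection. Cells in PBS/0.1% glucose at room temperature (40 µg protein/well), coelenterazine h 5 µM for 8 min, ligand for 2 min; BRET1 ratio 510–540/485 nm.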
# Sequence of D(2) dopamine receptor (P14416 whole entry): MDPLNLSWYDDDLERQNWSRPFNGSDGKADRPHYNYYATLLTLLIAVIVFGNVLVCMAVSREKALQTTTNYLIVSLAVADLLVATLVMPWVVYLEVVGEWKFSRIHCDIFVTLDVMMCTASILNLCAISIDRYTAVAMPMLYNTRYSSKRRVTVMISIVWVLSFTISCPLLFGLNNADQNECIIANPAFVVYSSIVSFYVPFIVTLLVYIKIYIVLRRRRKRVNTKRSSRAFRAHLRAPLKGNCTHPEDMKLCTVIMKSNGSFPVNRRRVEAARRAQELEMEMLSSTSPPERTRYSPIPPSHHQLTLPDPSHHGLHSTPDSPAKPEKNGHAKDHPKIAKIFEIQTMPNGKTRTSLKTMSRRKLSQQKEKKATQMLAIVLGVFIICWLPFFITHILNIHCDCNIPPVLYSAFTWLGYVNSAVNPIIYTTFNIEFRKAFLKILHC
# T1 sequence (P35462 whole entry): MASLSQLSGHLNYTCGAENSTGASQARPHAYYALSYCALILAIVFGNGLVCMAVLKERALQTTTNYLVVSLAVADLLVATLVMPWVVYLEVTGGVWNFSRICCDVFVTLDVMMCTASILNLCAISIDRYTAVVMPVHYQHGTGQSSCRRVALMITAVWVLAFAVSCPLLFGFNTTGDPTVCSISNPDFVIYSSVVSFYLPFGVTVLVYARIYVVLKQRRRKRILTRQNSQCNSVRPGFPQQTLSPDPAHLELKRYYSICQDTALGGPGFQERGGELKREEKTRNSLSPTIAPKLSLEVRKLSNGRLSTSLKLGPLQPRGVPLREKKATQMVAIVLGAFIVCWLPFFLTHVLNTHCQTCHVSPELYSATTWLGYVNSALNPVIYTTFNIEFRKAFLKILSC
SMILES,Ki (D(3) dopamine receptor [1]),Ratio Ki (Homo sapiens),Ki (D(2) dopamine receptor),Emax (D(3) dopamine receptor [2])
CCCCNC(=O)c1cc2ccccc2[nH]1,21500 nM,–,–,–
OCCN1CCN(c2cccc(Cl)c2Cl)CC1,36.3 nM,1.75,63.7 nM,–
O=C(NCCCCN1CCN(c2cccc(Cl)c2Cl)CC1)c1cc2ccccc2[nH]1,1.4 nM,–,–,16%
CCCCN1CCN(c2ccccc2OC)CC1,23.9 nM,0.86,20.6 nM,–
COc1ccccc1N1CCN(C)CC1,590 nM,0.45,265 nM,–
Clc1cccc(N2CCNCC2)c1Cl,197 nM,0.69,137 nM,–
CCC(=O)NCCCCN1CCN(c2ccccc2OC)CC1,38.6 nM,2.18,84 nM,–
COc1ccccc1N1CCNCC1,2260 nM,0.3,680 nM,–
CCC(=O)NCCCCN1CCN(c2cccc(Cl)c2Cl)CC1,4.8 nM,3.25,15.6 nM,–
CCCCN1CCN(c2cccc(Cl)c2Cl)CC1,1.9 nM,1.79,3.4 nM,–
CCCN1CCN(c2cccc(Cl)c2Cl)CC1,6.3 nM,0.82,5.2 nM,–
COc1ccccc1N1CCN(CCCCNC(=O)c2cc3ccccc3[nH]2)CC1,–,–,–,8.38%
O=C(NCC[C@@H](O)CN1CCN(c2cccc(Cl)c2Cl)CC1)c1cc2ccccc2[nH]1,–,–,–,20.6%
CN1CCN(c2cccc(Cl)c2Cl)CC1,54.6 nM,0.84,45.9 nM,–
